Consider one compound from article PMC9208026 (Journal of pharmacological sciences, 2022).

Each structure is given as a SMILES string.

For test [1], the system named is collagen-induced arthritis (CIA) joints. Description: Histopathology study of limbs. Particulars: MTX 1.5 mg/kg i.p., CIA mice limbs, H&E, N = 4. Type of test: in vivo, DBA1 mice.
Test [2] concerns bovine type II collagen antibody. Kind of test: Collagen antibody level in CIA mice serum. Type of test: in vivo, DBA1 mice. Particulars: CIA mice serum at end of study, ELISA, N = 6. The method, boiled down: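 Serum came from CIA DBA1 mice (N = 6 per group) at the end of the study, spun at 10,000 rpm for 10 min, then cleared at 10,000 rpm for 3 min and diluted 1:40,000. Anti-bovine type II collagen ELISA: wells blocked 1 h at room temperature; standards and samples 2 h; secondary antibody 1 h; TMB 15 min; stopped and read at A450. Levels were taken from a standard curve; mean ± SEM.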
On the technique in general: In an ELISA, binding on a coated surface is turned into a signal by an enzyme label.

In the case of `CN(Cc1cnc2nc(N)nc(N)c2n1)c1ccc(C(=O)N[C@@H](CCC(=O)O)C(=O)O)cc1` [MTX, Methotrexate], the “histopathological changes (inflammation, synovial hyperplasia, cartilage/bone erosion)” value in test [1] is “reduced occurrence of the changes”. Further, the “bovine collagen antibody level in serum compared to vehicle group” value in test [2] was “lower”.
